We go through two molecules from ChEMBL document CHEMBL3853310, “Daphnane Diterpenes from Daphne genkwa Activate Nurr1 and Have a Neuroprotective Effect in an Animal Model of Parkinson's Disease” (J Nat Prod, 2016).

Series [1] concerns BV-2. In words: Antiinflammatory activity in mouse BV2 cells assessed as downregulation of LPS-induced IL-6 level at 3 uM by Western blot method. It is filed as functional, cell-based.
Series [2] deals with SH-SY5Y. In words: Neuroprotective activity against 6-OHDA-induced cell death in human SH-SY5Y cells assessed as decrease in cleaved caspase-3 level at 6 uM by Western blot method. It is filed as functional, cell-based. The method in brief: (§1)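 SH-SY5Y cells exposed to 6-OHDA in serum-free N-2 medium ± compound at 6 µM. Lysates in Triton/Tris/NaCl/PMSF, SDS-PAGE, PVDF blot, HRP secondary, ECL detection of cleaved caspase-3 and cytosolic cytochrome c. Actin and SOD-1 used as loading controls.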

In series [3] the test system is BV-2. The series is described as follows: Antiinflammatory activity in mouse BV2 cells assessed as downregulation of LPS-induced IL-6 mRNA expression at 3 uM by qRT-PCR method. The format is functional, cell-based. In outline: (§2)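 BV-2 mouse microglia (DMEM, 10% heat-inactivated FBS, 2 mM glutamine) in six-well plates at 1.0 × 10^5 cells/well, given LPS with or without compound at 37 °C. RNA extracted. IL-1β and IL-6 mRNA measured by SYBR Green real-time PCR on cDNA from 50 ng DNase-treated RNA. ANOVA with Tukey–Kramer, n = 4.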
In general terms: Real-time PCR tracks product formation cycle by cycle.

Series [4] deals with Rattus norvegicus. In words: Neuroprotective activity in 6-OHDA-lesioned Sprague-Dawley rat model of parkinson disease assessed as decrease in loss of tyrosine hydroxylase-positive immunoreactive neuronal cell levels in ipsilateral side of substantia nigra pars compacta by measuring cell levels in intact contralateral side at 0.5 mg/kg/day, ip administered for 2 weeks measured on day 43 post 6-OHDA lesion induction by immunohistochemical analysis (reference value: 24.62 +/- 3.48%). The format is functional. Set-up: scale not given: the % may be the effect or the level left. In outline:
(§3)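 Same unilateral striatal 6-OHDA rat model with 2-week daily ip dosing (vehicle 0.25% ethanol). Perfused with 4% PFA on day 43. 40 µm coronal sections stained by DAB for TH (SNc, AP −4.8 to −5.5) or Iba-1 (striatum, AP +1.0 to +0.6). Cells counted in three sections per animal. TH expressed as % of contralateral side. Student's t-test, n = 10–14.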

Series [5] deals with Rattus norvegicus. The series is described as follows: Antiinflammatory activity in 6-OHDA-lesioned Sprague-Dawley rat model of parkinson disease assessed as decrease in Iba-1 positive cell levels in striatum at 0.5 mg/kg/day, ip administered for 2 weeks measured on day 43 post 6-OHDA lesion induction by immunohistochemical analysis relative to vehicle-treated control. It is filed as functional, organism-based. In outline: as §3

Series [6] has as its system SH-SY5Y. In words: Neuroprotective activity against 6-OHDA-induced cell death in human SH-SY5Y cells assessed as increase in cell viability at 6.25 uM by MTT reduction assay. The format is functional, cell-based. In outline: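 SH-SY5Y cells grown 2 days on poly-D-lysine in DMEM with 10% horse serum and 5% FBS, then switched to serum-free N-2 medium containing 6-OHDA ± compound. Viability by MTT (1 mg/mL final, 1 h), formazan solubilized 24 h in Triton/HCl/isopropanol, absorbance 570 nm. ANOVA with Tukey–Kramer, n = 4.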
On the technique in general: Tetrazolium dyes change colour on reduction, which living cells bring about.

Series [7] addresses Nuclear receptor subfamily 4 group A member 2 (Mus musculus) (UniProt Q06219). In words: Activation of mouse Nurr1 transfected in human SK-N-BE(2)C cells at 0.3 uM by luciferase reporter gene assay relative to control. It is filed as cell-based. The method in brief: (§4)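 SK-N-BE(2)C neuroblastoma cells plated 1.5 × 10^5/well a day before, transfected with pTH2600LUC (2.6 kb rat TH promoter), pCMV Nurr1-myc, pZeoSV-Nurr1(LBD), p8xGAL-Luc and pRSV-β-gal control (0.5 µg DNA/well total). Test agent added 6 h post-transfection in DMEM with 1% charcoal-stripped serum, incubated overnight. Firefly luciferase read, normalized to β-galactosidase.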
On the technique in general: Reporter assays use an easily measured gene product as a stand-in for the process of interest.

The nature of series [8]: Cytotoxicity against human SH-SY5Y cells assessed as decrease in cell viability at higher concentrations by MTT reduction assay. It is filed as toxicity, cell-based.
Series [9] deals with BV-2. The series is described as follows: Antiinflammatory activity in mouse BV2 cells assessed as downregulation of LPS-induced IL-1beta level at 3 uM by Western blot method. It is filed as functional, cell-based.
Series [10] has as its system Rattus norvegicus. The series is described as follows: Neuroprotective activity in 6-OHDA-lesioned Sprague-Dawley rat model of parkinson disease assessed as decrease in d-amphetamine-induced ipsilateral rotations at 0.5 mg/kg/day, ip administered for 2 weeks measured on day 14 and 42 post 6-OHDA lesion induction relative to vehicle-treated control. It is filed as functional, organism-based. The method in brief: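 Sprague-Dawley rats (140–160 g), desipramine 25 mg/kg ip 30 min before surgery, under Zoletil anesthesia. 6-OHDA 8 µL of 2.5 µg/µL injected into left striatum. Compound in saline with 0.25% ethanol or vehicle given ip daily for 2 weeks (n = 10 vs 14). d-Amphetamine 5 mg/kg. Ipsilateral turns counted for 30 min starting 30 min after dosing, at weeks 2 and 6. Student's t-test.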

For series [11], the target named is Nuclear receptor subfamily 4 group A member 2 (Mus musculus) (UniProt Q06219). The series is described as follows: Activation of mouse Nurr1 transfected in human SK-N-BE(2)C cells by luciferase reporter gene assay. The format is cell-based. The method in brief:
as §4

The nature of series [12]: Cytotoxicity against human SK-N-BE(2)C cells up to 30 uM. It is filed as toxicity, cell-based.
The subject of series [13] is SH-SY5Y. The series is described as follows: Neuroprotective activity against 6-OHDA-induced cell death in human SH-SY5Y cells assessed as decrease in release of mitochondrial cytochrome c into cytosolic fraction at 6 uM by Western blot method. The format is functional, cell-based. In outline:
as §1

Series [14] relates to BV-2. In words: Antiinflammatory activity in mouse BV2 cells assessed as downregulation of LPS-induced IL-1beta mRNA expression at 3 uM by qRT-PCR method. It is filed as functional, cell-based. In outline:
as §2

Each structure is given as a SMILES string. The source made the active and inactive calls. No cut-off for these calls is given here.

Nuclear receptor subfamily 4 group A member 2 (Mus musculus), sequence (Q06219 whole entry, the tested form may be a part): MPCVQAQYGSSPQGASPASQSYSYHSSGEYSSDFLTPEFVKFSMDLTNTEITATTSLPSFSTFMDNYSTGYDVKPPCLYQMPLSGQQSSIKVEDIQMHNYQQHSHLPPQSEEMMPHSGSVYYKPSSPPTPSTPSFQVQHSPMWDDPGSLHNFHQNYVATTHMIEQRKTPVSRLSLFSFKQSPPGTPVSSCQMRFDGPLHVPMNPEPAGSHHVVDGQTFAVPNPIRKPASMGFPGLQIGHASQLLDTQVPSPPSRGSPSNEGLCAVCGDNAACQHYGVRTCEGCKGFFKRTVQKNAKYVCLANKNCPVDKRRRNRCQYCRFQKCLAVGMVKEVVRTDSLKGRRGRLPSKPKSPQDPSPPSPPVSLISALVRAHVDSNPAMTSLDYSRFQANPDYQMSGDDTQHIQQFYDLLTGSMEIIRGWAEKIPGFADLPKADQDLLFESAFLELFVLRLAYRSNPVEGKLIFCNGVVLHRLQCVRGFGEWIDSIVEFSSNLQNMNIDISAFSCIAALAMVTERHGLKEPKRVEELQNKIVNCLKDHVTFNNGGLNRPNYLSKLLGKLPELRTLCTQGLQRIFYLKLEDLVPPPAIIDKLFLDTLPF

As to `C=C(C)[C@@]12OC3(/C=C/C=C/CCCCC)O[C@@H]1[C@@H]1[C@@H]4O[C@]4(CO)[C@@H](O)[C@]4(O)C(=O)C(C)=C[C@H]4[C@@]1(O3)[C@H](C)[C@H]2OC(=O)c1ccccc1`, the outcome in the series with BV-2 [1], in the series on SH-SY5Y [2], in the series with BV-2 [3], in the series with Rattus norvegicus [5], in the series on SH-SY5Y [6] and in the series with BV-2 [9] was Active. The result in the series with Rattus norvegicus [10], in the series on SH-SY5Y [13] and in the series with BV-2 [14] was Active. Besides, the Activity in the series with Rattus norvegicus [4] was 40.28%; in [8] it was “Toxic”; in series [11], “Dose-dependent effect”; in series [12], “Non-Toxic”. In addition, the fold change (FC) in [7] amounted to 3.5.

Turning to `C=C(C)[C@]12C[C@@H](C)[C@@]34OC(c5ccccc5)(O[C@@H]1[C@@H]3[C@@H]1O[C@]1(CO)[C@@H](O)[C@@]1(O)[C@H]4C[C@H](C)[C@@H]1OC(=O)c1ccccc1)O2`, the outcome in the series on BV-2 [1], in the series with SH-SY5Y [2], in the series on BV-2 [3], in the series on SH-SY5Y [6], in the series with BV-2 [9] and in the series on SH-SY5Y [13] was Active. Further, the result in the series on BV-2 [14] was Active. This molecule also yielded a fold change (FC) in series [7] of 3. In addition, the Activity result in [8] is “Toxic”; in series [11], “Dose-dependent effect”; in [12], “Non-Toxic”.
